Published values collected from several papers.
Compare with care: the assays were run in different laboratories.
GLP2R: Glucagon-like peptide 2 receptor (GLP2R, Homo sapiens, UniProt O95838)
NTRK1: High affinity nerve growth factor receptor (NTRK1, Homo sapiens, UniProt P04629)
Melanocortin receptor 4: Melanocortin receptor 4 (Mus musculus, UniProt P56450)
Tspo: Translocator protein (Tspo, Rattus norvegicus, UniProt P16257)

CC[C@H](C)[C@H](NC(=O)[C@H](CO)NC(=O)[C@H](Cc1ccc(O)cc1)NC(=O)[C@H](CC(=O)O)NC(=O)[C@H](CO)NC(=O)[C@@H](NC(=O)[C@H](Cc1ccccc1)NC(=O)[C@@H](NC(=O)CNC(=O)[C@H](CCC(=O)O)NC(=O)[C@H](C)NC(=O)[C@@H](N)Cc1ccc(O)cc1)[C@@H](C)O)[C@@H](C)CC)C(=O)N[C@@H](C)C(=O)N[C@@H](CCSC)C(=O)N[C@@H](CC(=O)O)C(=O)N[C@@H](CCCCN)C(=O)N[C@H](C(=O)N[C@@H](Cc1c[nH]cn1)C(=O)N[C@@H](CCC(N)=O)C(=O)N[C@@H](CCC(N)=O)C(=O)N[C@@H](CC(=O)O)C(=O)N[C@@H](Cc1ccccc1)C(=O)N[C@H](C(=O)N[C@@H](CC(N)=O)C(=O)N[C@@H](Cc1c[nH]c2ccccc12)C(=O)N[C@@H](CC(C)C)C(=O)N[C@@H](CC(C)C)C(=O)N[C@@H](C)C(=O)N[C@@H](CCC(N)=O)C(=O)N[C@@H](CCCCN)C(=O)NCC(=O)N[C@@H](CCCCN)C(=O)N[C@@H](CCCCN)C(=O)N[C@@H](CC(N)=O)C(=O)N[C@@H](CC(=O)O)C(=O)N[C@@H](Cc1c[nH]c2ccccc12)C(=O)N[C@@H](CCCCN)C(=O)N[C@@H](Cc1c[nH]cn1)C(=O)N[C@@H](CC(N)=O)C(=O)N[C@H](C(=O)N[C@H](C(=O)N[C@@H](CCC(N)=O)C(=O)O)[C@@H](C)O)[C@@H](C)CC)C(C)C)[C@@H](C)CC — EC50 (GLP2R; reporter gene, agonist, luciferase): > 1 µM
N#Cc1ccc(COc2cccc(C3CCN(Cc4nc5ccc(C(=O)O)cc5n4C[C@@H]4CCO4)CC3)n2)c(F)c1 — EC50 (GLP2R; cAMP, agonist): > 20 µM
CCn1ncc2c1-c1cnc(N)c(c1)O[C@H](C)c1cc(F)ccc1-c1nn(C)nc1C2 — IC50 (NTRK1; enzyme activity, inhibitor, radiometric): 144 nM
N=C(N)NCCC[C@H](NC(=O)[C@H](CC(=O)O)NC(=O)[C@H](Cc1c[nH]c2ccccc12)NC(=O)[C@H](CCCNC(=N)N)NC(=O)[C@H](Cc1ccccc1)NC(=O)[C@@H](N)Cc1c[nH]cn1)C(=O)N[C@@H](Cc1ccccc1)C(=O)NCC(=O)O — EC50 (Melanocortin receptor 4; reporter gene, agonist): 8.38 µM
O[C@@H]1[C@H](O)[C@@H]2C[C@@H]2[C@H]1n1cnc2c(NCCc3ccccc3)nc(C#Cc3ccccc3)nc21 — Ki (Tspo; ligand displacement, radioligand): > 10 µM
N=C(N)NCCC[C@H](NC(=O)[C@@H](N)CC(=O)O)C(=O)N[C@@H](Cc1ccccc1)C(=O)NCC(=O)O — EC50 (Melanocortin receptor 4; reporter gene, agonist): > 100 µM
CCOC(=O)[C@@]12C[C@@H]1[C@@H](n1ccc3c(NC4CC4)nc(C#Cc4ccccc4)nc31)[C@H](O)[C@@H]2O — Ki (Tspo; ligand displacement, radioligand): > 10 µM
N=C(N)NCCC[C@H](NC(=O)[C@@H](N)CC(=O)O)C(=O)N[C@@H](Cc1ccccc1)C(=O)O — EC50 (Melanocortin receptor 4; reporter gene, agonist): > 100 µM
CNc1nc(C#Cc2ccccc2)nc2c1ncn2[C@H]1[C@H](O)[C@H](O)[C@@H]2C[C@@H]21 — Ki (Tspo; ligand displacement, radioligand): > 10 µM
CSCC[C@H](NC(=O)[C@@H](NC(=O)[C@@H](N)Cc1ccc(O)cc1)C(C)C)C(=O)NCC(=O)O — EC50 (Melanocortin receptor 4; reporter gene, agonist): > 100 µM
O=C(OC[C@H]1OC[C@H](OC(=O)c2cc(O)c(O)c(O)c2)[C@@H](O)[C@@H]1O)c1cc(O)c(O)c(O)c1 — Kd (Replicase polyprotein 1ab, main protease (rep, Severe acute respiratory syndrome coronavirus 2, UniProt P0DTD1); binding, SPR): 1180 nM
CSCC[C@H](N)C(=O)NCC(=O)N[C@@H](Cc1c[nH]cn1)C(=O)N[C@@H](Cc1ccccc1)C(=O)N[C@@H](CCCNC(=N)N)C(=O)N[C@@H](Cc1c[nH]c2ccccc12)C(=O)O — EC50 (Melanocortin receptor 4; reporter gene, agonist): 41.9 µM
Cc1cnc(-c2ccc(-c3ccc(NC(=O)Nc4c(F)cc(F)cc4F)cc3F)c3c2C(=O)NC3)[nH]1 — Kd (NTRK1; binding, competition with immobilised ligand): 1 nM
CCOC(=O)[C@@]12C[C@@H]1[C@@H](n1ccc3c(NC)nc(I)nc31)[C@H](O)[C@@H]2O — Ki (Tspo; ligand displacement, radioligand): > 10 µM
O=C(Nc1ccncc1)c1cn(Cc2ccc(Cl)c(Cl)c2)c(=O)c2cnn(C3CCNCC3)c12 — Kd (Fascin (FSCN1, Homo sapiens, UniProt Q16658); binding, ITC): 45 nM
